# Activity calls are given as the source filed them. The calls are words filed in the database; no cut-off is given here.
# Experiments:
# Assay type in all cases: functional
# Aspergillus flavus [1] = assay: Antifungal activity against Aspergillus flavus at 500 ppm; details: for zone of inhibition at 500 ppm: read-out: DIZ
# Summary of the method: (§1)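 Agar well diffusion against clinical isolates (A. flavus mold; C. albicans yeast); standardized spore suspension 10⁴ CFU/mL. Compounds dissolved in DMSO as a parent stock, diluted to test levels (100, 300, 500, 1000 ppm).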
# Aspergillus flavus [2] = assay: Antifungal activity against Aspergillus flavus by agar diffusion technique
# Summary of the method: (§2)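 Clinical isolates (A. flavus mold; C. albicans yeast), spore suspension standardized at 10⁴ CFU/mL. DMSO stocks diluted to a concentration series. Approximate MIC by agar diffusion (well technique), taken as the concentration giving minimal inhibition around the well.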
# Aspergillus flavus [3] = assay: Antifungal activity against Aspergillus flavus at 100 ppm
# Summary of the method: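 Clinical isolate of A. flavus (mold) tested by agar diffusion, well technique, using a standardized spore suspension of 10⁴ CFU/mL. Compounds were dissolved in dimethylsulphoxide and diluted from a parent stock.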
# Candida albicans [4] = assay: Antifungal activity against Candida albicans up to 24 hrs
# Summary of the method: (§3)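 MFC in tubes of standardized spore suspension (10⁴ CFU/mL) of clinical isolates, each dosed with compound at increasing concentrations starting from the MIC. Controls: solvent at its highest level, and fluconazole. CFU counted and viability checked at intervals over 0–24 h. MFC is the lowest concentration killing about 99% of viable CFU.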
# Candida albicans [5] = assay: Antifungal activity against Candida albicans at 1000 ppm; details: read-out: DIZ; summary of the method: as §1
# Aspergillus flavus [6] = assay: Antifungal activity against Aspergillus flavus at 1000 ppm; details: for zone of inhibition at 1000 ppm: read-out: DIZ; summary of the method: as §1
# Candida albicans [7] = assay: Antifungal activity against Candida albicans at 100 ppm; details: for zone of inhibition at 100 ppm: read-out: DIZ; summary of the method: as §1
# Candida albicans [8] = assay: Antifungal activity against Candida albicans at 500 ppm; details: for zone of inhibition at 500 ppm: read-out: DIZ; summary of the method: as §1
# Aspergillus flavus [9] = assay: Antifungal activity against Aspergillus flavus up to 24 hrs; summary of the method: as §3
# Aspergillus flavus [10] = assay: Antifungal activity against Aspergillus flavus at 300 ppm; details: for zone of inhibition at 300 ppm: read-out: DIZ; summary of the method: as §1
# Candida albicans [11] = assay: Antifungal activity against Candida albicans by agar diffusion technique; summary of the method: as §2
# Candida albicans [12] = assay: Antifungal activity against Candida albicans at 300 ppm; details: for zone of inhibition at 300 ppm: read-out: DIZ; summary of the method: as §1
Structure (SMILES),zone of inhibition at 500 ppm (Aspergillus flavus [1]) [mm],MIC (Aspergillus flavus [2]),diameter of the inhibition zone (DIZ) (Aspergillus flavus [3]),MFC (Candida albicans [4]),zone of inhibition at 1000 ppm (Candida albicans [5]) [mm],zone of inhibition at 1000 ppm (Aspergillus flavus [6]) [mm],zone of inhibition at 100 ppm (Candida albicans [7]) [mm],zone of inhibition at 500 ppm (Candida albicans [8]) [mm],MFC (Aspergillus flavus [9]),zone of inhibition at 300 ppm (Aspergillus flavus [10]) [mm],MIC (Candida albicans [11]) [µg/mL],zone of inhibition at 300 ppm (Candida albicans [12]) [mm],diameter of the inhibition zone (DIZ) (Aspergillus flavus [1]),diameter of the inhibition zone (DIZ) (Aspergillus flavus [10]),diameter of the inhibition zone (DIZ) (Aspergillus flavus [6]),diameter of the inhibition zone (DIZ) (Candida albicans [7]),diameter of the inhibition zone (DIZ) (Candida albicans [12]),MFC (Aspergillus flavus [2]) [µg/mL],zone of inhibition at 100 ppm (Aspergillus flavus [3]; read-out: DIZ) [mm],diameter of the inhibition zone (DIZ) (Candida albicans [8])
O=C(CCn1nc2sc3ccccc3n2c1=S)N(C(=O)NC1CCCCC1)C1CCCCC1,10,300 µg/mL,inactive,500 µg/mL,> 16,> 16,< 10,> 16,inactive,< 10,100,10,,,,,,,,
COC(=O)[C@H](Cc1ccc(O)cc1)NC(=O)CSc1nnc2sc3ccccc3n12,,1000 µg/mL,inactive,inactive,> 16,< 10,< 10,> 16,inactive,,100,< 10,inactive,inactive,,,,,,
Sc1nnc2sc3ccccc3n12,10,300 µg/mL,inactive,500 µg/mL,> 16,> 16,< 10,> 16,500 µg/mL,< 10,100,10,,,,,,,,
CCOC(=O)CSc1nnc2sc3ccccc3n12,,inactive,inactive,inactive,10,,,< 10,inactive,,500,,inactive,inactive,inactive,inactive,inactive,,,
Sc1nc2ccccc2s1 [2-MERCAPTOBENZOTHIAZOLE],< 10,500 µg/mL,inactive,500 µg/mL,> 16,10,< 10,10,inactive,,100,< 10,,inactive,,,,,,
COC(=O)C(NC(=O)CSc1nnc2sc3ccccc3n12)C(C)O (racemic),,1000 µg/mL,inactive,inactive,10,10,,< 10,inactive,,500,,inactive,inactive,,inactive,inactive,,,
OC(Cn1cncn1)(Cn1cncn1)c1ccc(F)cc1F [FLUCONAZOLE],> 16,,,300 µg/mL,> 16,> 16,< 10,> 16,300 µg/mL,10,100,10,,,,,,100,< 10,
COC(=O)CNC(=O)CSc1nnc2sc3ccccc3n12,,1000 µg/mL,inactive,inactive,10,< 10,,< 10,inactive,,500,,inactive,inactive,,inactive,inactive,,,
O=C(O)CCn1nc2sc3ccccc3n2c1=S,< 10,500 µg/mL,inactive,inactive,> 16,10,,10,inactive,,300,< 10,,inactive,,inactive,,,,
NNC(=O)CCn1nc2sc3ccccc3n2c1=S,,inactive,inactive,inactive,< 10,,,,inactive,,1000,,inactive,inactive,inactive,inactive,inactive,,,inactive
O=C(CCSc1nnc2sc3ccccc3n12)N(C(=O)NC1CCCCC1)C1CCCCC1,,1000 µg/mL,inactive,inactive,> 16,< 10,,10,inactive,,300,< 10,inactive,inactive,,inactive,,,,
COC(=O)[C@H](CCSC)NC(=O)CCn1nc2sc3ccccc3n2c1=S,,1000 µg/mL,inactive,inactive,10,< 10,,< 10,inactive,,500,,inactive,inactive,,inactive,inactive,,,
NNC(=O)CSc1nnc2sc3ccccc3n12,,inactive,inactive,500 µg/mL,> 16,,< 10,10,inactive,,100,< 10,inactive,inactive,inactive,,,,,
COC(=O)[C@H](CC(C)C)NC(=O)CSc1nnc2sc3ccccc3n12,,inactive,inactive,inactive,10,,,< 10,inactive,,500,,inactive,inactive,inactive,inactive,inactive,,,
COC(=O)[C@H](CCSC)NC(=O)CCSc1nnc2sc3ccccc3n12,,1000 µg/mL,inactive,inactive,10,< 10,,< 10,inactive,,500,,inactive,inactive,,inactive,inactive,,,

# Reference: ChEMBL document CHEMBL2390931, “Synthesis and antifungal activity of some s-mercaptotriazolobenzothiazolyl amino acid derivatives” (2013)
